ChEMBL document CHEMBL1121554, “Antimalarials. 12. Preparation of carbon isosteres of selected 4-pyridinemethanols as suppressive antimalarials” (1980)
The source made the active and inactive calls.

How the values were obtained:
Mus musculus [1] = experiment: Compound was evaluated for the antimalarial activity against Plasmodium berghei in mice (Mus musculus) at the dose 80 (mg/kg) administered subcutaneously; IA is defined as inactive.; assay type: functional, organism-based
Mus musculus [2] = experiment: Compound was evaluated for the antimalarial activity against Plasmodium berghei in mice (Mus musculus) at the dose 160 (mg/kg) administered subcutaneously; (C) is the number of mice (Mus musculus) surviving out of five at 60 days post-infection; assay type: functional
Procedure, shortened: (§1)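 P. berghei-infected mice, five per dose group; one subcutaneous dose given 72 h after infection. Read-out is the increase in mean survival time over infected controls, counted as active when the increase is at least 100%. Cures are mice alive out of five at 60 days post-infection. Testing was done at Rane Laboratories, University of Miami.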

Mus musculus [3] = experiment: Compound was evaluated for the antimalarial activity against Plasmodium berghei in mice (Mus musculus) at the dose 40 (mg/kg) administered subcutaneously; (C) is the number of mice (Mus musculus) surviving out of five at 60 days post-infection; assay type: functional; procedure, shortened: as §1
Mus musculus [4] = experiment: Compound was evaluated for the antimalarial activity against Plasmodium berghei in mice (Mus musculus) at the dose 20 (mg/kg) administered subcutaneously; (A) active; assay type: functional; procedure, shortened: as §1
Mus musculus [5] = experiment: Compound was evaluated for the antimalarial activity against Plasmodium berghei in mice (Mus musculus) at the dose 320 (mg/kg) administered subcutaneously; (C) is the number of mice (Mus musculus) surviving out of five at 60 days post-infection; assay type: functional; procedure, shortened: as §1
Mus musculus [6] = experiment: Compound was evaluated for the antimalarial activity against Plasmodium berghei in mice (Mus musculus) at the dose 640 (mg/kg) administered subcutaneously; (C) is the number of mice (Mus musculus) surviving out of five at 60 days post-infection; assay type: functional; procedure, shortened: as §1
Mus musculus [7] = experiment: Compound was evaluated for the antimalarial activity against Plasmodium berghei in mice (Mus musculus) at the dose 80 (mg/kg) administered subcutaneously; (C) is the number of mice (Mus musculus) surviving out of five at 60 days post-infection; assay type: functional; procedure, shortened: as §1
Mus musculus [8] = experiment: Compound was evaluated for the antimalarial activity against Plasmodium berghei in mice (Mus musculus) at the dose 40 (mg/kg) administered subcutaneously; (A) active; assay type: functional; procedure, shortened: as §1
Mus musculus [9] = experiment: Compound was evaluated for the antimalarial activity against Plasmodium berghei in mice (Mus musculus) at the dose 20 (mg/kg) administered subcutaneously; assay type: functional; procedure, shortened: as §1
Mus musculus [10] = experiment: Compound was evaluated for the antimalarial activity against Plasmodium berghei in mice (Mus musculus) at the dose 40 (mg/kg) administered subcutaneously; assay type: functional; procedure, shortened: as §1
Mus musculus [11] = experiment: (§2) Compound was evaluated for the antimalarial activity against Plasmodium berghei in mice (Mus musculus) at the dose 80 (mg/kg) administered subcutaneously; assay type: functional
Mus musculus [12] = experiment: Compound was evaluated for the antimalarial activity against Plasmodium berghei in mice (Mus musculus) at the dose 80 (mg/kg) administered subcutaneous; (A) active; assay type: functional; procedure, shortened: as §1
Mus musculus [13] = experiment: Compound was evaluated for the antimalarial activity against Plasmodium berghei in mice (Mus musculus) at the dose 160 (mg/kg) administered subcutaneously; (A) active; assay type: functional; procedure, shortened: as §1
Mus musculus [14] = experiment: as §2; assay type: functional; procedure, shortened: as §1; remark: listed apart in the source
Mus musculus [15] = experiment: Compound was evaluated for the antimalarial activity against Plasmodium berghei in mice (Mus musculus) at the dose 320 (mg/kg) administered subcutaneously; (A) active; assay type: functional; procedure, shortened: as §1

CCCCNCC(O)c1cc(/C=C/c2ccc(C(F)(F)F)cc2)nc(/C=C/c2ccc(C(F)(F)F)cc2)c1 (stereo unspecified)
Delta MST (Mus musculus [1]): inactive

CCCCNCC(O)c1cc(-c2ccc(Cl)cc2)nc(-c2ccc(Cl)cc2)c1 (stereo unspecified)
No. of cures (Mus musculus [2]): 3
No. of cures (Mus musculus [3]): 1
Delta MST (Mus musculus [4]): 10.8 days
No. of cures (Mus musculus [5]): 5
No. of cures (Mus musculus [6]): 5
No. of cures (Mus musculus [7]): 2

CCCCNCC(O)c1cc(/C=C/c2ccc(C(F)(F)F)cc2)cc(/C=C/c2ccc(C(F)(F)F)cc2)c1 (stereo unspecified)
Delta MST (Mus musculus [1]): inactive

CCCCN(CCCC)CC(O)c1cc(-c2ccc(Cl)cc2)nc(-c2ccc(Cl)cc2)c1 (stereo unspecified)
No. of cures (Mus musculus [2]): 3
No. of cures (Mus musculus [5]): 4
No. of cures (Mus musculus [6]): 5
Delta MST (Mus musculus [8]): 15.7 days
No. of cures (Mus musculus [7]): 3
Delta MST (Mus musculus [9]): 2.3 days

CCCCNCC(O)c1cc(-c2ccc(Cl)cc2)cc(-c2ccc(Cl)cc2)c1 (stereo unspecified)
No. of cures (Mus musculus [2]): 5
No. of cures (Mus musculus [5]): 5
Delta MST (Mus musculus [10]): 1.3 days
No. of cures (Mus musculus [7]): 3
Delta MST (Mus musculus [9]): 0.5 days

CCCCN(CCCC)CC(O)c1cc(/C=C/c2ccc(C(F)(F)F)cc2)nc(/C=C/c2ccc(C(F)(F)F)cc2)c1 (stereo unspecified)
No. of cures (Mus musculus [2]): 5
No. of cures (Mus musculus [11]): 2
No. of cures (Mus musculus [5]): 5
No. of cures (Mus musculus [6]): 5
Delta MST (Mus musculus [10]): 2.9 days
Delta MST (Mus musculus [9]): 0.2 days

CCCCN(CCCC)CC(O)c1cc(/C=C/c2ccc(C(F)(F)F)cc2)cc(/C=C/c2ccc(C(F)(F)F)cc2)c1 (stereo unspecified)
No. of cures (Mus musculus [2]): 5
No. of cures (Mus musculus [5]): 5
Delta MST (Mus musculus [10]): 0.5 days
Delta MST (Mus musculus [12]): 8.1 days
Delta MST (Mus musculus [9]): 0.5 days

CCCCN(CCCC)CC(O)c1cc(-c2ccc(Cl)cc2)cc(-c2ccc(Cl)cc2)c1 (stereo unspecified)
Delta MST (Mus musculus [13]): 9.7 days
No. of cures (Mus musculus [6]): 5
Delta MST (Mus musculus [14]): 4.1 days
Delta MST (Mus musculus [10]): 0.5 days
Delta MST (Mus musculus [9]): 0.3 days
Delta MST (Mus musculus [15]): 13.9 days
